Data taken from ChEMBL document CHEMBL1131637, “Novel and selective 5-HT2C/2B receptor antagonists as potential anxiolytic agents: synthesis, quantitative structure-activity relationships, and molecular modeling of substituted 1-(3-pyridylcarbamoyl)indolines” (J Med Chem, 1998).

What was measured:
[1] = target: 5-hydroxytryptamine receptor 2A (Homo sapiens, UniProt P28223); assay: Binding affinity towards human 5-hydroxytryptamine 2A receptor expressed in HEK 293 cells using [3H]ketanserin as radioligand; assay type: cell-based, HEK293
Sequence of 5-hydroxytryptamine receptor 2A (P28223 whole entry): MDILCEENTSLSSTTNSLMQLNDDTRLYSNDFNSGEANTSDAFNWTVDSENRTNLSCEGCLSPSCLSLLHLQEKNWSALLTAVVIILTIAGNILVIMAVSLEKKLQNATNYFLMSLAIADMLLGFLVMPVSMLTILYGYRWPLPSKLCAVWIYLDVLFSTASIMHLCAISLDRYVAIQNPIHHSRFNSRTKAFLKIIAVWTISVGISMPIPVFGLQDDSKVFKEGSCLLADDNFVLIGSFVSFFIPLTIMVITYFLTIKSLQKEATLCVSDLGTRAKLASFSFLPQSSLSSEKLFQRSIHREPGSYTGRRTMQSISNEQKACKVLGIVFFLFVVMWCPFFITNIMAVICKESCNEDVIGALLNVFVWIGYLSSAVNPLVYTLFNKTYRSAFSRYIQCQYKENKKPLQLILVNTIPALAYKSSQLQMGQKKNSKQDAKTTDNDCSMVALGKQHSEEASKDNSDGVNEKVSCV
Method in brief: (§1)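 Radioligand binding on human cloned receptors stably expressed in HEK 293 cells; 5-HT2A labelled with [3H]ketanserin, 5-HT2B with [3H]-5-HT. Values are means of at least two determinations, each within 0.2 log unit of the mean.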

[2] = target: T1, 5-hydroxytryptamine receptor 2C (Homo sapiens, UniProt P28335); assay: Binding affinity towards cloned human 5-hydroxytryptamine 2C receptor expressed in HEK 293 cells using [3H]mesulergine as radioligand; assay type: cell-based, HEK293
T1 sequence (P28335 whole entry): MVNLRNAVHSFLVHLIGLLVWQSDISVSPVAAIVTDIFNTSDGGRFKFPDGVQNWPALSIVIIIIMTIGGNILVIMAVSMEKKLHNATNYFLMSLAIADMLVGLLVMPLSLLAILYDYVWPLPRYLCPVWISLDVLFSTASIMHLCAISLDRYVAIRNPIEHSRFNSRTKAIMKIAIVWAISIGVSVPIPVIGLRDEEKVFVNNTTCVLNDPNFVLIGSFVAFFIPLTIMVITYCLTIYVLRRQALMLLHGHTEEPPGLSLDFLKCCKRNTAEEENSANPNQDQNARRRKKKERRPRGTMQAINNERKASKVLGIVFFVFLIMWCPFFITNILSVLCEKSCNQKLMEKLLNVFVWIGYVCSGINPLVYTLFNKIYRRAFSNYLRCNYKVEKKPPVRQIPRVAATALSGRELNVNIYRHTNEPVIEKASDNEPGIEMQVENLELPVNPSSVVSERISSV

Rattus norvegicus [3] = assay: Percentage change punished lever presses from mean score on 6-8 rats(P<0.001) at 0.2 mg/kg po1h pretest; assay type: functional
Rattus norvegicus [4] = assay: Percentage change punished lever presses from mean score on 6-8 rats(P<0.001) at 0.5 mg/kg po1h pretest; assay type: functional
Rattus norvegicus [5] = assay: Percentage change punished lever presses from mean score on 6-8 rats(P<0.001) at 10 mg/kg po1h pretest; assay type: functional
Rattus norvegicus [6] = assay: Percentage change punished lever presses from mean score on 6-8 rats(P<0.001) at 1 mg/kg po1h pretest; assay type: functional
Rattus norvegicus [7] = assay: Percentage change punished lever presses from mean score on 6-8 rats(P<0.001) at 20 mg/kg po1h pretest; assay type: functional
Rattus norvegicus [8] = assay: Percentage change punished lever presses from mean score on 6-8 rats(P<0.001) at 2 mg/kg po1h pretest; assay type: functional
Rattus norvegicus [9] = assay: Percentage change punished lever presses from mean score on 6-8 rats(P<0.001) at 5 mg/kg po1h pretest; assay type: functional
Rattus norvegicus [10] = assay: Percentage change unpunished lever presses from mean score on 6-8 rats at 0.2 mg/kg po1h pretest; assay type: functional
Rattus norvegicus [11] = assay: Percentage change unpunished lever presses from mean score on 6-8 rats at 0.5 mg/kg po1h pretest; assay type: functional
Rattus norvegicus [12] = assay: Percentage change unpunished lever presses from mean score on 6-8 rats at 10 mg/kg po1h pretest; assay type: functional
Rattus norvegicus [13] = assay: Percentage change unpunished lever presses from mean score on 6-8 rats at 1 mg/kg po1h pretest; assay type: functional
Rattus norvegicus [14] = assay: Percentage change unpunished lever presses from mean score on 6-8 rats at 20 mg/kg po1h pretest; assay type: functional
Rattus norvegicus [15] = assay: Percentage change unpunished lever presses from mean score on 6-8 rats at 2 mg/kg po1h pretest; assay type: functional
Rattus norvegicus [16] = species: Rattus norvegicus; assay: The dose required to reverse […]- induced hypolocomotion in rat by 50 %; assay type: functional; conditions: ip, 0.5 h, read-out: ID50 (the source's name)
Rattus norvegicus [17] = assay: Percentage change unpunished lever presses from mean score on 6-8 rats(P<0.05) at 0.1 mg/kg po1h pretest; assay type: functional
Rattus norvegicus [18] = assay: Percentage change unpunished lever presses from mean score on 6-8 rats(P<0.01) at 5 mg/kg po1h pretest
Rattus norvegicus [19] = assay: Percentage change punished lever presses from mean score on 6-8 rats at 0.5 mg/kg po1h pretest; assay type: functional
Rattus norvegicus [20] = assay: Percentage change punished lever presses from mean score on 6-8 rats(P<0.01) at 5 mg/kg po1h pretest; assay type: functional
Rattus norvegicus [21] = assay: Percentage change unpunished lever presses from mean score on 6-8 rats at 5 mg/kg po1h pretest; assay type: functional
Rattus norvegicus [22] = assay: Percentage change unpunished lever presses from mean score on 6-8 ratsP<0.01) at 1 mg/kg po1h pretest; assay type: functional
Rattus norvegicus [23] = assay: Percentage change unpunished lever presses from mean score on 6-8 ratsP<0.05)at 2 mg/kg po1h pretest; assay type: functional
[24] = target: 5-hydroxytryptamine receptor 2B (Homo sapiens, UniProt P41595); assay: Binding affinity towards cloned human 5-hydroxytryptamine 2B receptor expressed in HEK 293 cells using [3H]5-HT as radioligand; assay type: cell-based, HEK293; method in brief: as §1
Sequence of 5-hydroxytryptamine receptor 2B (P41595 whole entry): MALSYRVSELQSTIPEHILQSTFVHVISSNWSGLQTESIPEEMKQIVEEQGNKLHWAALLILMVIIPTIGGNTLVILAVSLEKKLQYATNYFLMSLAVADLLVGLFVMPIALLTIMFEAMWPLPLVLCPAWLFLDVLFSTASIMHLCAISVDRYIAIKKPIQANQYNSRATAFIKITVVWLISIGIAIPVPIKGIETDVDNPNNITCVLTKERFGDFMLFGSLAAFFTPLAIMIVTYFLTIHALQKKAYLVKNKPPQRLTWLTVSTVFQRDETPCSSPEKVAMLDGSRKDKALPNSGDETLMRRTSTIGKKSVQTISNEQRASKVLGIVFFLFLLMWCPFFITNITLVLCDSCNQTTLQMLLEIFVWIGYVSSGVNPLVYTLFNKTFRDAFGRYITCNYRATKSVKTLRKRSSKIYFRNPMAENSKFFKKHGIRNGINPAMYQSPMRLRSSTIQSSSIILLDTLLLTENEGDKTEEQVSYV

Structure (SMILES): COc1cc2c(cc1C(F)(F)F)N(C(=O)Nc1cccnc1)CC2
- Ki [1]: 1 µM
- Ki [2]: 0.01 µM
- Change (Rattus norvegicus [3]): 26%
- Change (Rattus norvegicus [4]): 36%
- Change (Rattus norvegicus [5]): 63%
- Change (Rattus norvegicus [6]): 28%
- Change (Rattus norvegicus [7]): 62%
- Change (Rattus norvegicus [8]): 34%
- Change (Rattus norvegicus [9]): 37%
- Change (Rattus norvegicus [10]): 2%
- Change (Rattus norvegicus [11]): 2%
- Change (Rattus norvegicus [12]): 0%
- Change (Rattus norvegicus [13]): -2%
- Change (Rattus norvegicus [14]): -1%
- Change (Rattus norvegicus [15]): 3%
- ED50 (Rattus norvegicus [16]): 0.8 mg/kg
- Change (Rattus norvegicus [17]): 8%
- Change (Rattus norvegicus [18]): 8%

Structure (SMILES): CSc1cc2c(cc1C(F)(F)F)N(C(=O)Nc1cccnc1)CC2
- Change (Rattus norvegicus [19]): 6%
- Change (Rattus norvegicus [5]): 46%
- Change (Rattus norvegicus [6]): 30%
- Change (Rattus norvegicus [7]): 76%
- Change (Rattus norvegicus [8]): 36%
- Change (Rattus norvegicus [20]): 38%
- Change (Rattus norvegicus [11]): 3%
- Change (Rattus norvegicus [12]): -2%
- Change (Rattus norvegicus [14]): 0%
- Change (Rattus norvegicus [21]): 2%
- Change (Rattus norvegicus [22]): 10%
- Change (Rattus norvegicus [23]): 4%
- ED50 (Rattus norvegicus [16]): 1.2 mg/kg

Structure (SMILES): O=C(Nc1cccnc1)N1CCc2ccc(C(F)(F)F)cc21
- Ki [1]: 0.501 µM
- Ki [2]: 0.0501 µM

Structure (SMILES): CSc1cc2c(cc1I)N(C(=O)Nc1cccnc1)CC2
- Ki [1]: 0.501 µM
- Ki [2]: 0.002 µM
- ED50 (Rattus norvegicus [16]): 3.2 mg/kg

Structure (SMILES): CCSc1cc2c(cc1C(F)(F)F)N(C(=O)Nc1cccnc1)CC2
- Ki [1]: 3.16 µM
- Ki [2]: 0.00316 µM
- ED50 (Rattus norvegicus [16]): 4.4 mg/kg
- Ki [24]: 0.01 µM

Structure (SMILES): O=C(Nc1cccnc1)N1CCc2cc(Cl)ccc21
- Ki [1]: 2.51 µM
- Ki [2]: 0.0794 µM

Structure (SMILES): O=C(Nc1cccnc1)N1CCc2cc(OCC3CC3)c(C(F)(F)F)cc21
- Ki [1]: 3.98 µM
- Ki [2]: 0.02 µM

Structure (SMILES): CSc1cc2c(cc1Br)CCN2C(=O)Nc1cccnc1
- Ki [1]: 2.51 µM
- Ki [2]: 0.0501 µM

Structure (SMILES): O=C(Nc1cccnc1)N1CCc2cc(Br)cc([N+](=O)[O-])c21
- Ki [1]: 3.98 µM
- Ki [2]: 0.316 µM

Structure (SMILES): Cc1cc2c(cc1I)N(C(=O)Nc1cccnc1)CC2
- Ki [1]: 0.0631 µM
- Ki [2]: 0.00316 µM

Structure (SMILES): O=C(Nc1cccnc1)N1CCc2cc(Cl)c(C(F)(F)F)cc21
- Ki [1]: 0.158 µM
- Ki [2]: 0.00631 µM

Structure (SMILES): O=C(Nc1cccnc1)N1CCc2cc(-c3ccccc3)ccc21
- Ki [1]: 5.01 µM
- Ki [2]: 0.126 µM

Structure (SMILES): CCCc1cc2c(cc1Cl)N(C(=O)Nc1cccnc1)CC2
- Ki [1]: 1.26 µM
- Ki [2]: 0.02 µM

Structure (SMILES): CSc1cc2c(cc1OC(F)(F)F)N(C(=O)Nc1cccnc1)CC2
- Ki [1]: 3.16 µM
- Ki [2]: 0.0251 µM

Structure (SMILES): O=C(Nc1cccnc1)N1CCc2cc(Cl)c(Cl)cc21
- Ki [1]: 0.251 µM
- Ki [2]: 0.00794 µM

Structure (SMILES): CC(C)(C)c1cc2c(cc1Cl)N(C(=O)Nc1cccnc1)CC2
- Ki [1]: 0.631 µM
- Ki [2]: 0.02 µM
- Ki [24]: 0.158 µM

Structure (SMILES): CSc1ccc2c(c1)CCN2C(=O)Nc1cccnc1
- Ki [1]: 3.98 µM
- Ki [2]: 0.0398 µM

Structure (SMILES): O=C(Nc1cccnc1)N1CCc2c(Cl)cccc21
- Ki [1]: 3.98 µM
- Ki [2]: 0.501 µM

Structure (SMILES): O=C(Nc1cccnc1)N1CCc2ccc(Cl)cc21
- Ki [1]: 0.794 µM
- Ki [2]: 0.0501 µM

Structure (SMILES): COC(=O)c1cc2c(cc1Cl)N(C(=O)Nc1cccnc1)CC2
- Ki [1]: 6.31 µM
- Ki [2]: 0.0316 µM
- ED50 (Rattus norvegicus [16]): 16 mg/kg

Structure (SMILES): CC(C)Oc1cc2c(cc1Cl)N(C(=O)Nc1cccnc1)CC2
- Ki [1]: > 6.31 µM
- Ki [2]: 0.0158 µM
- ED50 (Rattus norvegicus [16]): 4 mg/kg

Structure (SMILES): O=C(Nc1cccnc1)N1CCc2cc(-c3ccccc3)c(Cl)cc21
- Ki [1]: 3.98 µM
- Ki [2]: 0.126 µM

Structure (SMILES): CC(C)c1ccc2c(c1)CCN2C(=O)Nc1cccnc1
- Ki [1]: 2 µM
- Ki [2]: 0.0794 µM

Structure (SMILES): CC(C)Sc1cc2c(cc1C(F)(F)F)N(C(=O)Nc1cccnc1)CC2
- Ki [1]: 5.01 µM
- Ki [2]: 0.0316 µM

Structure (SMILES): CN(C)c1ccc2c(c1)CCN2C(=O)Nc1cccnc1
- Ki [1]: > 6.31 µM
- Ki [2]: 0.316 µM

Structure (SMILES): Cc1ccc2c(c1)CCN2C(=O)Nc1cccnc1
- Ki [1]: 5.01 µM
- Ki [2]: 0.158 µM
